Data published in PubChem BioAssay.
Active and inactive are the calls of the source.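 Rule for the calls, unless noted: active = viability at or under a set limit in both replicates, limit being median viability minus 3 SD (cut at about 48% in these data, passing the limit was not always enough); inconclusive = at or under the limit in just one replicate; inactive = at or above the limit in both replicates.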

Legend:
[1] = SK-BR-3 cell growth inhibitors, pilot screen, 24 h, human (AID 572;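 active = viability at or below 10% of carrier control in both of two separate runs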;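 note: compound exposure lasted between 18 and 24 h rather than exactly 24 h; 100% = carrier-treated control wells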); conditions: SK-BR-3 viability, CellTiter-Glo luminescence, at 10 µM, stronger effect = lower value
[2] = HUVEC growth inhibition – cell-based, human, primary screen (AID 575;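 active = viability at or below 30% in both replicate assays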;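 note: 100% = median of untreated cell wells with 0.1% DMSO on each plate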); conditions: HUVEC proliferation, CellTiter-Glo luminescence, 72 h; at 10 µM; stronger effect = lower value
Summary of the method: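 System: primary human umbilical vein endothelial cells; Quantity: 1250 endothelial cells in each well; Buffer or medium: supplemented EBM, 2% fetal bovine serum; Doses: one dose, 10 µM final, 0.1% DMSO; Incubation: 72 h compound incubation; Technique: ATP-based CellTiter-Glo luminescent read; Evaluation: percent of median DMSO-control luminescence; Controls: vehicle and MePR control wells.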

[3] = growth inhibitors of H69AR lung tumor, primary screen, human, duplicate replicates (AID 580); conditions: H69AR lung tumor cells viability, ATP luminescence, 72 h; at 10 µM; stronger effect = lower value;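 note: 100% = mean luminescence of untreated wells and 0% = no signal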
[4] = reversal of MRP1-mediated doxorubicin resistance, pilot screen, H69AR cells, doxorubicin co-treatment (AID 601;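 active = viability loss from added drug above about 55%, and viability with drug at most 40%, in both replicates, limit read from the data, passing the limit was not always enough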); conditions: CellTiter-Glo, 72 h, at 10 µM; for differential viability (reversal): stronger effect = higher value
[5] = 384-well plate pilot, post-Golgi transport modulator project, inhibition of yeast transport mutant growth (AID 636; in the data active = inhibition above about 31%); conditions: absorbance 615 nm, about 18 h, stronger effect = higher value
[6] = growth suppression of yeast trafficking mutant, preliminary HTS, modulators of trafficking downstream of Golgi apparatus project, 1536-format plate, OD 615 nm (AID 637; in the data active = inhibition above about 30%); conditions: yeast transport mutant growth, absorbance 615 nm, 18 h; stronger effect = higher value
[7] = H69AR cells + 2 uM doxorubicin, measured here: viability with 2 uM doxorubicin, stronger effect = lower value
[8] = H69AR cells, compound alone cytotoxicity

SMILES	viability [1]	viability [2]	viability [3]	differential viability (reversal) ([4]; H69AR cells + 2 uM doxorubicin)	viability [4, 7]	viability [4, 8]	inhibition [5]	inhibition [6]
CCN(CC)C(=O)C1CCN(CC2CC=CCC2)CC1 (configuration not stated)	97% (inactive)	109% (inactive)	94.8% (inactive)	-3.97% (inactive)	98.7%	94.8%	-2.93% (inactive)	-2.91% (inactive)
c1cc2c(cc1C1CCCN1)OCCCO2 (configuration not stated)	103% (inactive)	113% (inactive)	91.6% (inactive)	-7.94% (inactive)	99.5%	91.6%	-5.21% (inactive)	2% (inactive)
Cc1cccc(C)c1OCC(=O)Nc1cccc(NC(=O)c2ccco2)c1	97% (inactive)	71.2% (inactive)	84.6% (inactive)	1.53% (inactive)	83.1%	84.6%	-3.29% (inactive)	-0.16% (inactive)
O=C(Nc1ncc2c(n1)CC(c1ccccc1)CC2=O)c1ccco1 (configuration not stated)	102% (inactive)	98.3% (inactive)	81.8% (inactive)	5.16% (inactive)	76.7%	81.8%	-5.21% (inactive)	-0.16% (inactive)
O=C(NCc1cccs1)c1cc2c(s1)CS(=O)(=O)C2	116% (inactive)	101% (inactive)	98.1% (inactive)	4.27% (inactive)	93.8%	98.1%	-4% (inactive)	-1.64% (inactive)
CC1(C)CC(=O)C=C(NCc2ccncc2)C1	89% (inactive)	113% (inactive)	98.6% (inactive)	-26.3% (inactive)	125%	98.6%	-2.3% (inactive)	-3.45% (inactive)
CCc1[nH]nc2c1C1(CCN(C(=O)OCc3ccccc3)CC1)C(C#N)=C(N)O2	112% (inactive)	85.6% (inactive)	85.2% (inactive)	-0.55% (inactive)	85.8%	85.2%	-8.9% (inactive)	2.1% (inactive)
COC(=O)c1cc(S(=O)(=O)N2CCOCC2)c(N2CCOCC2)cc1N1CCOCC1	124% (inactive)	102% (inactive)	85.5% (inactive)	13.4% (inactive)	72.1%	85.5%	-0.14% (inactive)	-2.91% (inactive)
CCOC(=O)C1=C[C@]2(CC)CCCN3CCc4c(n1c1ccccc41)[C@@H]32	70% (inactive)	49.9% (inactive)	80.1% (inactive)	16.4% (inactive)	63.7%	80.1%	-0.26% (inactive)	-1.67% (inactive)
CC1(C)CC(=O)C(C=NC(CCC(N)=O)C(=O)O)=C(O)C1 (configuration not stated)	96% (inactive)	96.5% (inactive)	91.9% (inactive)	8.63% (inactive)	83.3%	91.9%	-8.22% (inactive)	0.18% (inactive)
CCOC(=O)CC(=O)CSc1nc(-c2cccnc2)ccc1C#N	118% (inactive)	98.6% (inactive)	68.4% (inactive)	-24% (inactive)	92.4%	68.4%	-3.97% (inactive)	0% (inactive)
C1CCN=C(Nc2nc3c(s2)CCCC3)CC1	104% (inactive)	109% (inactive)	89.4% (inactive)	7.56% (inactive)	81.9%	89.4%	-5.6% (inactive)	-1.45% (inactive)
CCOc1ccccc1C1N(c2ccc(F)cc2)C(=O)C2CCCN21 (configuration not stated)	109% (inactive)	111% (inactive)	99% (inactive)	19.2% (inactive)	79.8%	99%	-4.4% (inactive)	2.18% (inactive)
COc1nc(NCCc2ccc(OC)c(OC)c2)nc(NC(C)(C)CO)n1	96% (inactive)	113% (inactive)	95.5% (inactive)	7.75% (inactive)	87.8%	95.5%	-3.38% (inactive)	-1.31% (inactive)
COc1cc2c(cc1OC)CN(C(=O)COc1ccc(C)c(C)c1)CC2	94% (inactive)	91.4% (inactive)	83.9% (inactive)	-5.58% (inactive)	89.5%	83.9%	-7.95% (inactive)	1.29% (inactive)
C=CCn1c(SCC(=O)Nc2ccccc2OC)nnc1-c1ccccn1	84% (inactive)	92.4% (inactive)	27.6% (active)	-38.3% (inactive)	65.9%	27.6%	-3.78% (inactive)	-4.36% (inactive)
CCOC(=O)c1cc(C(C)(C)C)oc1CN	118% (inactive)	96.1% (inactive)	90.8% (inactive)	-1.73% (inactive)	92.5%	90.8%	-7.12% (inactive)	9.35% (inactive)
O=C(NCCCN1CCCC1=O)c1ccc2c(=O)n(Cc3ccco3)c(=S)[nH]c2c1	97% (inactive)	105% (inactive)	99.6% (inactive)	7.89% (inactive)	91.7%	99.6%	1.95% (inactive)	10.5% (inactive)
Cc1cc(S(=O)(=O)N2CCN(c3ncccn3)CC2)ccc1-n1cnnn1	94% (inactive)	120% (inactive)	97.1% (inactive)	3.36% (inactive)	93.7%	97.1%	-2.8% (inactive)	-0.73% (inactive)
